20 compounds from ChEMBL document CHEMBL5131497, “Design, Synthesis, and Characterization of TNP-2198, a Dual-Targeted Rifamycin-Nitroimidazole Conjugate with Potent Activity against Microaerophilic and Anaerobic Bacterial Pathogens” (J Med Chem, 2022) can be followed below.

Common to all, as to assay type: functional
For test [1], the system named is Helicobacter pylori. The test is described as follows: Antibacterial activity against Helicobacter pylori ATCC 700392. A digest of the protocol: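 Agar dilution per CLSI. Wild-type H. pylori ATCC 700392 (CB1531). Drugs prepared from 100× stocks as 2-fold dilutions in Mueller–Hinton agar with aged (≥2 weeks) sheep blood (5% v/v). Combinations were at 1:1 molar ratio. MIC read after 5 days at 35 °C under microaerobic atmosphere from a campylobacter gas-generating system.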

For test [2], the system named is Clostridioides difficile. In words: Antibacterial activity against Clostridioides difficile ATCC 9689.
For test [3], the system named is Helicobacter pylori. The test is described as follows: Antibacterial activity against rifampicin resistant Helicobacter pylori harboring rpoBL525I/D530N mutant.
Test [4] relates to Clostridioides difficile. In words: Antibacterial activity against Clostridioides difficile BAA 1382.
The test system of test [5] is Clostridioides difficile. In words: Antibacterial activity against rifampicin-resistant Clostridioides difficile harboring rpoBQ489K mutant.
A further test relates to Staphylococcus aureus. In words: Antibacterial activity against Staphylococcus aureus ATCC 29213.
For test [6], the system named is Helicobacter pylori. In words: Antibacterial activity against Helicobacter pylori infected in C57/BL6 mouse assessed as bacterial load in stomach at 1 mg/kg administered twice daily via oral gavage starting from 7 days post inoculation and administered for 7 days in presence of 10 mg/kg clarithromycin and 20 mg/kg amoxicillin (reference value: 5.25 log10CFU). As to conditions: time 7 day.

In brackets after ≈: the same amount, converted by molar mass.

As usually defined, the MIC is the lowest concentration found to suppress growth. Read a low MIC as inhibition by little substance. In the case of `CO[C@H]1/C=C/O[C@@]2(C)Oc3c(C)c(O)c4c(O)c(c5c(nc6ccc(CCC(=O)N7CCN(CCn8c([N+](=O)[O-])cnc8C)CC7)cn65)c4c3C2=O)NC(=O)/C(C)=C\C=C\[C@H](C)[C@H](O)[C@@H](C)[C@@H](O)[C@@H](C)[C@H](OC(C)=O)[C@@H]1C`, the MIC in the test on Helicobacter pylori [1] was 1 µg/mL (≈ 0.939 µM); in the test with Clostridioides difficile [2], 0.004 µg/mL (≈ 0.00376 µM); in the test with Helicobacter pylori [3] it was above 8 µg/mL; in the test with Clostridioides difficile [4], 0.004 µg/mL (≈ 0.00376 µM); in the test on Clostridioides difficile [5], 4 µg/mL (≈ 3.76 µM).

With `CO[C@H]1/C=C/O[C@@]2(C)Oc3c(C)c(O)c4c(c3C2=O)C2=NC3(CCN(Cc5ccc(CO[C@@H]6COc7nc([N+](=O)[O-])cn7C6)cc5)CC3)NC2=C(NC(=O)/C(C)=C\C=C\[C@H](C)[C@H](O)[C@@H](C)[C@@H](O)[C@@H](C)[C@H](OC(C)=O)[C@@H]1C)C4=O`, the MIC against Staphylococcus aureus turned out to be 0.03 µg/mL (≈ 0.0278 µM); in the test with Helicobacter pylori [1], 0.03 µg/mL (≈ 0.0278 µM); in the test on Clostridioides difficile [2] it was 0.001 µg/mL (≈ 0.000927 µM).

Regarding `CO[C@H]1/C=C/O[C@@]2(C)Oc3c(C)c(O)c4c(O)c(c(N5CCN(CC6(C)Cn7cc([N+](=O)[O-])nc7O6)CC5)c(O)c4c3C2=O)NC(=O)/C(C)=C\C=C\[C@H](C)[C@H](O)[C@@H](C)[C@@H](O)[C@@H](C)[C@H](OC(C)=O)[C@@H]1C` (stereo partly specified), the figures for the MIC against Staphylococcus aureus, against Helicobacter pylori [1] and in the test with Clostridioides difficile [2] were 0.008 µg/mL (≈ 0.00831 µM), 0.25 µg/mL (≈ 0.26 µM) and 0.001 µg/mL (≈ 0.00104 µM), respectively.

Consider `CO[C@H]1/C=C/O[C@@]2(C)Oc3c(C)c(O)c4c(c3C2=O)C2=NC3(CCN(CC5(C)Cn6cc([N+](=O)[O-])nc6O5)CC3)NC2=C(NC(=O)/C(C)=C\C=C\[C@H](C)[C@H](O)[C@@H](C)[C@@H](O)[C@@H](C)[C@H](OC(C)=O)[C@@H]1C)C4=O` (stereo partly specified), for which the MIC in the test with Staphylococcus aureus and in the test on Helicobacter pylori [1] was 0.03 µg/mL (≈ 0.0309 µM) each time.

As to `CO[C@H]1/C=C/O[C@@]2(C)Oc3c(C)c(O)c4c(O)c(c(N5CCN(Cc6ccc(OCC7Cn8cc([N+](=O)[O-])nc8O7)cc6)CC5)c(O)c4c3C2=O)NC(=O)/C(C)=C\C=C\[C@H](C)[C@H](O)[C@@H](C)[C@@H](O)[C@@H](C)[C@H](OC(C)=O)[C@@H]1C` (stereo partly specified), the minimal inhibitory concentration (MIC) is below 0.004 µg/mL with Staphylococcus aureus and 0.25 µg/mL (≈ 0.237 µM) against Helicobacter pylori [1].

As to `CO[C@H]1/C=C/O[C@@]2(C)Oc3c(C)c(O)c4c(=O)c(c5oc6cc(N7CCN(c8ccc(OCC9(C)Cn%10cc([N+](=O)[O-])nc%10O9)cc8)CC7)cc(O)c6nc-5c4c3C2=O)NC(=O)/C(C)=C\C=C\[C@H](C)[C@H](O)[C@@H](C)[C@@H](O)[C@@H](C)[C@H](OC(C)=O)[C@@H]1C` (stereo partly specified), the results for the MIC with Staphylococcus aureus, against Helicobacter pylori [1] and in the test with Clostridioides difficile [2] were below 0.008 µg/mL, 0.06 µg/mL (≈ 0.0518 µM) and 0.03 µg/mL (≈ 0.0259 µM), respectively.

On to `O=[N+]([O-])c1cn2c(n1)OC[C@@H](OCc1ccc(OC(F)(F)F)cc1)C2` [PRETOMANID], for which the minimal inhibitory concentration (MIC) in the test with Staphylococcus aureus was above 32 µg/mL; against Helicobacter pylori [1], 2 µg/mL (≈ 5.57 µM); against Clostridioides difficile [2], 16 µg/mL (≈ 44.5 µM).

For `CO[C@H]1/C=C/O[C@@]2(C)Oc3c(C)c(O)c4c(=O)c(c5oc6cc(N7CCN(CC(C)C)CC7)cc(O)c6nc-5c4c3C2=O)NC(=O)/C(C)=C\C=C\[C@H](C)[C@H](O)[C@@H](C)[C@@H](O)[C@@H](C)[C@H](OC(C)=O)[C@@H]1C` [RIFALAZIL], the MIC was found to be 0.004 µg/mL (≈ 0.00425 µM) in the test on Staphylococcus aureus, 0.002 µg/mL (≈ 0.00213 µM) against Helicobacter pylori [1] and 0.001 µg/mL (≈ 0.00106 µM) in the test with Clostridioides difficile [2].

For `CO[C@H]1/C=C/O[C@@]2(C)Oc3c(C)c(O)c4c(O)c(c(N5CCN(C(=O)c6ccc(OCC7(C)Cn8cc([N+](=O)[O-])nc8O7)cc6)CC5)c(O)c4c3C2=O)NC(=O)/C(C)=C\C=C\[C@H](C)[C@H](O)[C@@H](C)[C@@H](O)[C@@H](C)[C@H](OC(C)=O)[C@@H]1C` (stereo partly specified), the MIC against Staphylococcus aureus worked out at 0.25 µg/mL (≈ 0.231 µM); with Helicobacter pylori [1], 4 µg/mL (≈ 3.69 µM).

In the case of `CO[C@H]1/C=C/O[C@@]2(C)Oc3c(C)c(O)c4c(O)c(c(N5CCN(Cc6ccc(CO[C@@H]7COc8nc([N+](=O)[O-])cn8C7)cc6)CC5)c(O)c4c3C2=O)NC(=O)/C(C)=C\C=C\[C@H](C)[C@H](O)[C@@H](C)[C@@H](O)[C@@H](C)[C@H](OC(C)=O)[C@@H]1C`, the MIC is below 0.008 µg/mL in the test on Staphylococcus aureus, 0.5 µg/mL (≈ 0.468 µM) in the test with Helicobacter pylori [1] and 0.008 µg/mL (≈ 0.00748 µM) against Clostridioides difficile [2].

As to `C[C@]1(COc2ccc(N3CCC(Oc4ccc(OC(F)(F)F)cc4)CC3)cc2)Cn2cc([N+](=O)[O-])nc2O1`, the MIC against Staphylococcus aureus was above 32 µg/mL; against Helicobacter pylori [1] it was 2 µg/mL (≈ 3.74 µM); in the test on Clostridioides difficile [2], above 16 µg/mL.

For the compound `CO[C@H]1/C=C/O[C@@]2(C)Oc3c(C)c(O)c4c(O)c(c(/C=N/N5CCN(CCn6c([N+](=O)[O-])cnc6C)CC5)c(O)c4c3C2=O)NC(=O)/C(C)=C\C=C\[C@H](C)[C@H](O)[C@@H](C)[C@@H](O)[C@@H](C)[C@H](OC(C)=O)[C@@H]1C`, the minimal inhibitory concentration (MIC) was 0.03 µg/mL (≈ 0.0312 µM) in the test with Staphylococcus aureus; 0.25 µg/mL (≈ 0.26 µM) against Helicobacter pylori [1]; 0.002 µg/mL (≈ 0.00208 µM) in the test on Clostridioides difficile [2]; 2 µg/mL (≈ 2.08 µM) in the test with Helicobacter pylori [3]; 0.0005 µg/mL (≈ 0.00052 µM) against Clostridioides difficile [4]; 2 µg/mL (≈ 2.08 µM) against Clostridioides difficile [5].

As for `CO[C@H]1/C=C/O[C@@]2(C)Oc3c(C)c(O)c4c(c3C2=O)C2=NC3(CCN(CC5Cn6cc([N+](=O)[O-])nc6O5)CC3)NC2=C(NC(=O)/C(C)=C\C=C\[C@H](C)[C@H](O)[C@@H](C)[C@@H](O)[C@@H](C)[C@H](OC(C)=O)[C@@H]1C)C4=O` (stereo partly specified), the MIC in the test with Staphylococcus aureus came to 0.015 µg/mL (≈ 0.0157 µM); in the test on Helicobacter pylori [1] it was 0.06 µg/mL (≈ 0.0626 µM).

As to `CO[C@H]1/C=C/O[C@@]2(C)Oc3c(C)c(O)c4c(=O)c(c5oc6cc(N7CCN(CCn8c([N+](=O)[O-])cnc8C)CC7)cc(O)c6nc-5c4c3C2=O)NC(=O)/C(C)=C\C=C\[C@H](C)[C@H](O)[C@@H](C)[C@@H](O)[C@@H](C)[C@H](OC(C)=O)[C@@H]1C`, the minimum inhibitory concentration (MIC) against Staphylococcus aureus is below 0.03 µg/mL; against Helicobacter pylori [1], 0.004 µg/mL (≈ 0.00385 µM); against Clostridioides difficile [2] it was 0.002 µg/mL (≈ 0.00193 µM); against Helicobacter pylori [3] it was 0.5 µg/mL (≈ 0.482 µM); against Clostridioides difficile [4] it was 0.001 µg/mL (≈ 0.000963 µM); against Clostridioides difficile [5], 2 µg/mL (≈ 1.93 µM).

`CO[C@H]1/C=C/O[C@@]2(C)Oc3c(C)c(O)c4c(O)c(c(N5CCN(C(=O)CO[C@@H]6COc7nc([N+](=O)[O-])cn7C6)CC5)c(O)c4c3C2=O)NC(=O)/C(C)=C\C=C\[C@H](C)[C@H](O)[C@@H](C)[C@@H](O)[C@@H](C)[C@H](OC(C)=O)[C@@H]1C`: the MIC in the test with Staphylococcus aureus was found to be 2 µg/mL (≈ 1.99 µM); with Helicobacter pylori [1] it was 4 µg/mL (≈ 3.97 µM).

Regarding `CO[C@H]1/C=C/O[C@@]2(C)Oc3c(C)c(O)c4c(O)c(c5c(nc6cc(C)ccn65)c4c3C2=O)NC(=O)/C(C)=C\C=C\[C@H](C)[C@H](O)[C@@H](C)[C@@H](O)[C@@H](C)[C@H](OC(C)=O)[C@@H]1C` [RIFAXIMIN], the MIC was 0.06 µg/mL (≈ 0.0763 µM) in the test on Staphylococcus aureus, 1 µg/mL (≈ 1.27 µM) in the test on Helicobacter pylori [1] and 0.004 µg/mL (≈ 0.00509 µM) in the test with Clostridioides difficile [2].

`CO[C@H]1/C=C/O[C@@]2(C)Oc3c(C)c(O)c4c(O)c(c(N5CCN(CCn6c([N+](=O)[O-])cnc6C)CC5)c(O)c4c3C2=O)NC(=O)/C(C)=C\C=C\[C@H](C)[C@H](O)[C@@H](C)[C@@H](O)[C@@H](C)[C@H](OC(C)=O)[C@@H]1C`: the minimum inhibitory concentration (MIC) was below 0.015 µg/mL in the test on Staphylococcus aureus, 0.06 µg/mL (≈ 0.0642 µM) with Helicobacter pylori [1], 0.00025 µg/mL (≈ 0.000267 µM) with Clostridioides difficile [2] and 0.00025 µg/mL (≈ 0.000267 µM) in the test on Clostridioides difficile [4].

Take `CO[C@H]1/C=C/O[C@@]2(C)Oc3c(C)c(O)c4c(O)c(c(N5CCN(c6ccc(OCC7(C)Cn8cc([N+](=O)[O-])nc8O7)cc6)CC5)c(O)c4c3C2=O)NC(=O)/C(C)=C\C=C\[C@H](C)[C@H](O)[C@@H](C)[C@@H](O)[C@@H](C)[C@H](OC(C)=O)[C@@H]1C` (stereo partly specified): the MIC against Staphylococcus aureus was 0.015 µg/mL (≈ 0.0142 µM); against Helicobacter pylori [1], 1 µg/mL (≈ 0.948 µM); against Clostridioides difficile [2], 0.03 µg/mL (≈ 0.0284 µM).

For `CO[C@H]1/C=C/O[C@@]2(C)Oc3c(C)c(O)c4c(c3C2=O)C2=NC3(CCN(CC(=O)Nc5ncc([N+](=O)[O-])s5)CC3)NC2=C(NC(=O)/C(C)=C\C=C\[C@H](C)[C@H](O)[C@@H](C)[C@@H](O)[C@@H](C)[C@H](OC(C)=O)[C@@H]1C)C4=O`, the MIC came out at 0.004 µg/mL (≈ 0.0041 µM) with Helicobacter pylori [1] and 0.001 µg/mL (≈ 0.00102 µM) with Clostridioides difficile [2].

As for `COc1ccc2[nH]c([S+]([O-])Cc3ncc(C)c(OC)c3C)nc2c1` (stereo unspecified) [OMEPRAZOLE], in the test with Helicobacter pylori [6], the Activity was found to be 1.7 log10CFU.
